Source: ChEMBL document CHEMBL3352437, “Novel 3,5-bis(arylidene)-4-oxo-1-piperidinyl dimers: structure-activity relationships and potent antileukemic and antilymphoma cytotoxicity” (Eur J Med Chem, 2014)

System: K562
Experiment: Antileukemic activity against human K562 cells assessed as inhibition of tumor growth after 24 hrs
Type: functional, cell-based
Conditions: K562, 24 h
Molecule `O=C1/C(=C\c2ccc(Cl)cc2)CN(C(=O)CC(=O)N2C/C(=C\c3ccc(Cl)cc3)C(=O)/C(=C/c3ccc(Cl)cc3)C2)C/C1=C\c1ccc(Cl)cc1` has an IC50 of 30 nM.

System: COLO 205
Experiment: Cytotoxicity against human COLO205 cells assessed as inhibition of tumor growth after 24 hrs
Type: functional, cell-based
Conditions: COLO 205, 24 h
In the case of `O=C1/C(=C\c2ccc(Cl)cc2)CN(C(=O)CC(=O)N2C/C(=C\c3ccc(Cl)cc3)C(=O)/C(=C/c3ccc(Cl)cc3)C2)C/C1=C\c1ccc(Cl)cc1`, the IC50 is reported as 80 nM.

System: BJAB
Experiment: Cytotoxicity against human BJAB cells assessed as dead cells at 1 uM after 24 hrs
Type: functional
Conditions: not given
In short: (§1)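 Dienones added as DMSO solutions to cells in RPMI medium and incubated 24 h at 37°C. Cytotoxicity was scored as cell-membrane disruption by propidium iodide staining and expressed as percentage of dead cells, averaged over three independent experiments.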
With `O=C1/C(=C\c2ccc(Cl)cc2)CN(C(=O)CC(=O)N2C/C(=C\c3ccc(Cl)cc3)C(=O)/C(=C/c3ccc(Cl)cc3)C2)C/C1=C\c1ccc(Cl)cc1` the Activity was 49.9%.

System: not listed separately
Experiment: Cytotoxicity against human 22Rvl cells assessed as dead cells at 1 uM after 24 hrs
Type: functional
Conditions: not given
In short: as §1
Work on `O=C1/C(=C\c2ccc(Cl)cc2)CN(C(=O)CC(=O)N2C/C(=C\c3ccc(Cl)cc3)C(=O)/C(=C/c3ccc(Cl)cc3)C2)C/C1=C\c1ccc(Cl)cc1` yielded an Activity of 1.7%.

System: Raji
Experiment: Cytotoxicity against human Raji cells assessed as dead cells at 1 uM after 24 hrs
Type: functional
Conditions: not given
In short: as §1
Work on `O=C1/C(=C\c2ccc(Cl)cc2)CN(C(=O)CC(=O)N2C/C(=C\c3ccc(Cl)cc3)C(=O)/C(=C/c3ccc(Cl)cc3)C2)C/C1=C\c1ccc(Cl)cc1` yielded an Activity of 32.7%.

System: not listed separately
Experiment: Cytotoxicity against human MOLT3 cells assessed as dead cells at 1 uM after 24 hrs
Type: functional, MOLT-3
Conditions: not given
In short: as §1
In the case of `O=C1/C(=C\c2ccc(Cl)cc2)CN(C(=O)CC(=O)N2C/C(=C\c3ccc(Cl)cc3)C(=O)/C(=C/c3ccc(Cl)cc3)C2)C/C1=C\c1ccc(Cl)cc1`, the Activity is reported as 20.6%.

System: CCRF-CEM
Experiment: Antiproliferative activity against human CEM cells after 72 hrs by coulter counting analysis
Type: functional, cell-based
Conditions: not given
In short: (§2)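 Cells exposed to a range of concentrations in RPMI 1640 at 37°C for 72 h. Surviving cells counted by Coulter counter. IC50 taken from concentration-response curves, mean ± SD of at least three independent experiments.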
Molecule `O=C1/C(=C\c2ccc(Cl)cc2)CN(C(=O)CC(=O)N2C/C(=C\c3ccc(Cl)cc3)C(=O)/C(=C/c3ccc(Cl)cc3)C2)C/C1=C\c1ccc(Cl)cc1` has an IC50 of 1060 nM.

System: HeLa
Experiment: Antiproliferative activity against human HeLa cells after 72 hrs by coulter counting analysis
Type: functional, cell-based
Conditions: not given
In short: as §2
For `O=C1/C(=C\c2ccc(Cl)cc2)CN(C(=O)CC(=O)N2C/C(=C\c3ccc(Cl)cc3)C(=O)/C(=C/c3ccc(Cl)cc3)C2)C/C1=C\c1ccc(Cl)cc1`, the IC50 was 822 nM.

System: SW-620
Experiment: Cytotoxicity against human SW620 cells assessed as inhibition of tumor growth after 24 hrs
Type: functional, cell-based
Conditions: SW-620, 24 h
Work on `O=C1/C(=C\c2ccc(Cl)cc2)CN(C(=O)CC(=O)N2C/C(=C\c3ccc(Cl)cc3)C(=O)/C(=C/c3ccc(Cl)cc3)C2)C/C1=C\c1ccc(Cl)cc1` yielded an IC50 of 30 nM.

System: HL-60(TB)
Experiment: Antileukemic activity against human HL-60(TB) cells assessed as inhibition of tumor growth after 24 hrs
Type: functional, cell-based
Conditions: HL-60, 24 h
`O=C1/C(=C\c2ccc(Cl)cc2)CN(C(=O)CC(=O)N2C/C(=C\c3ccc(Cl)cc3)C(=O)/C(=C/c3ccc(Cl)cc3)C2)C/C1=C\c1ccc(Cl)cc1` showed an IC50 of 110 nM.

System: HS27
Experiment: Cytotoxicity against human HS27 cells assessed as dead cells at 1 uM after 24 hrs
Type: cell-based
Conditions: hs27, 24 h
In short: (§3)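 Compounds added from DMSO solutions to cells in medium (RPMI; DMEM for Hs-27 fibroblasts) and incubated 24 h at 37°C. Membrane disruption scored by propidium iodide uptake. Result is percentage of dead cells, average of three independent experiments.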
With `O=C1/C(=C\c2ccc(Cl)cc2)CN(C(=O)CC(=O)N2C/C(=C\c3ccc(Cl)cc3)C(=O)/C(=C/c3ccc(Cl)cc3)C2)C/C1=C\c1ccc(Cl)cc1` the Activity was 5.7%.

System: not listed separately
Experiment: Cytotoxicity against human MDA231 cells assessed as dead cells at 1 uM after 24 hrs
Type: functional, MDA-MB-231
Conditions: not given
In short: as §1
With `O=C1/C(=C\c2ccc(Cl)cc2)CN(C(=O)CC(=O)N2C/C(=C\c3ccc(Cl)cc3)C(=O)/C(=C/c3ccc(Cl)cc3)C2)C/C1=C\c1ccc(Cl)cc1` the Activity was 32.7%.

System: LAPC4
Experiment: Cytotoxicity against human LAPC4 cells assessed as dead cells at 1 uM after 24 hrs
Type: functional
Conditions: not given
In short: as §1
In the case of `O=C1/C(=C\c2ccc(Cl)cc2)CN(C(=O)CC(=O)N2C/C(=C\c3ccc(Cl)cc3)C(=O)/C(=C/c3ccc(Cl)cc3)C2)C/C1=C\c1ccc(Cl)cc1`, the Activity is reported as 1%.

System: L1210
Experiment: Antiproliferative activity against mouse L1210 cells after 72 hrs by coulter counting analysis
Type: functional, cell-based
Conditions: L1210, 72 h
`O=C1/C(=C\c2ccc(Cl)cc2)CN(C(=O)CC(=O)N2C/C(=C\c3ccc(Cl)cc3)C(=O)/C(=C/c3ccc(Cl)cc3)C2)C/C1=C\c1ccc(Cl)cc1` gave an IC50 of 847 nM.

System: Jurkat
Experiment: Cytotoxicity against human Jurkat cells assessed as dead cells at 1 uM after 24 hrs
Type: functional
Conditions: not given
In short: as §1
`O=C1/C(=C\c2ccc(Cl)cc2)CN(C(=O)CC(=O)N2C/C(=C\c3ccc(Cl)cc3)C(=O)/C(=C/c3ccc(Cl)cc3)C2)C/C1=C\c1ccc(Cl)cc1` gave an Activity of 85.3%.

System: Ramos
Experiment: Cytotoxicity against human Ramos cells assessed as dead cells at 1 uM after 24 hrs
Type: functional
Conditions: not given
In short: as §1
`O=C1/C(=C\c2ccc(Cl)cc2)CN(C(=O)CC(=O)N2C/C(=C\c3ccc(Cl)cc3)C(=O)/C(=C/c3ccc(Cl)cc3)C2)C/C1=C\c1ccc(Cl)cc1` gave an Activity of 86.3%.

System: not listed separately
Experiment: Antileukemic activity against human RPMI8226 cells assessed as inhibition of tumor growth after 24 hrs
Type: functional, cell-based
Conditions: rpmi-8226
In the case of `O=C1/C(=C\c2ccc(Cl)cc2)CN(C(=O)CC(=O)N2C/C(=C\c3ccc(Cl)cc3)C(=O)/C(=C/c3ccc(Cl)cc3)C2)C/C1=C\c1ccc(Cl)cc1`, the IC50 is reported as 20 nM.

System: MCF7
Experiment: Cytotoxicity against human MCF7 cells assessed as dead cells at 1 uM after 24 hrs
Type: functional
Conditions: not given
In short: as §1
With `O=C1/C(=C\c2ccc(Cl)cc2)CN(C(=O)CC(=O)N2C/C(=C\c3ccc(Cl)cc3)C(=O)/C(=C/c3ccc(Cl)cc3)C2)C/C1=C\c1ccc(Cl)cc1` the Activity was 19.5%.

System: not listed separately
Experiment: Cytotoxicity against human NCI60 cells assessed as inhibition of tumor growth after 24 hrs
Type: functional, cell-based
Conditions: NCI60, 24 h
Molecule `O=C1/C(=C\c2ccc(Cl)cc2)CN(C(=O)CC(=O)N2C/C(=C\c3ccc(Cl)cc3)C(=O)/C(=C/c3ccc(Cl)cc3)C2)C/C1=C\c1ccc(Cl)cc1` has an IC50 of 90 nM.

System: YT
Experiment: Cytotoxicity against human YT cells assessed as dead cells at 1 uM after 24 hrs
Type: functional
Conditions: not given
In short: as §1
`O=C1/C(=C\c2ccc(Cl)cc2)CN(C(=O)CC(=O)N2C/C(=C\c3ccc(Cl)cc3)C(=O)/C(=C/c3ccc(Cl)cc3)C2)C/C1=C\c1ccc(Cl)cc1` showed an Activity of 16.8%.

System: DU-145
Experiment: Cytotoxicity against human DU145 cells assessed as dead cells at 1 uM after 24 hrs
Type: functional
Conditions: not given
In short: as §1
`O=C1/C(=C\c2ccc(Cl)cc2)CN(C(=O)CC(=O)N2C/C(=C\c3ccc(Cl)cc3)C(=O)/C(=C/c3ccc(Cl)cc3)C2)C/C1=C\c1ccc(Cl)cc1` showed an Activity of 40.3%.

System: EL4
Experiment: Cytotoxicity against mouse EL4 cells assessed as dead cells at 1 uM after 24 hrs
Type: functional
Conditions: not given
In short: as §1
`O=C1/C(=C\c2ccc(Cl)cc2)CN(C(=O)CC(=O)N2C/C(=C\c3ccc(Cl)cc3)C(=O)/C(=C/c3ccc(Cl)cc3)C2)C/C1=C\c1ccc(Cl)cc1` showed an Activity of 55.4%.

System: KM12
Experiment: Cytotoxicity against human KM12 cells assessed as inhibition of tumor growth after 24 hrs
Type: functional, cell-based
Conditions: KM12, 24 h
For `O=C1/C(=C\c2ccc(Cl)cc2)CN(C(=O)CC(=O)N2C/C(=C\c3ccc(Cl)cc3)C(=O)/C(=C/c3ccc(Cl)cc3)C2)C/C1=C\c1ccc(Cl)cc1`, the IC50 was 160 nM.

System: HCC 2998
Experiment: Cytotoxicity against human HCC2998 cells assessed as inhibition of tumor growth after 24 hrs
Type: functional, cell-based
Conditions: HCC 2998, 24 h
Work on `O=C1/C(=C\c2ccc(Cl)cc2)CN(C(=O)CC(=O)N2C/C(=C\c3ccc(Cl)cc3)C(=O)/C(=C/c3ccc(Cl)cc3)C2)C/C1=C\c1ccc(Cl)cc1` yielded an IC50 of 130 nM.

System: HCC70
Experiment: Cytotoxicity against human HCC70 cells assessed as dead cells at 1 uM after 24 hrs
Type: functional
Conditions: not given
In short: as §1
With `O=C1/C(=C\c2ccc(Cl)cc2)CN(C(=O)CC(=O)N2C/C(=C\c3ccc(Cl)cc3)C(=O)/C(=C/c3ccc(Cl)cc3)C2)C/C1=C\c1ccc(Cl)cc1` the Activity was 7.8%.

System: not listed separately
Experiment: Antiproliferative activity against human Molt4/C8 cells after 72 hrs by coulter counting analysis
Type: functional, cell-based
Conditions: MOLT-4, 72 h
In short: as §2
In the case of `O=C1/C(=C\c2ccc(Cl)cc2)CN(C(=O)CC(=O)N2C/C(=C\c3ccc(Cl)cc3)C(=O)/C(=C/c3ccc(Cl)cc3)C2)C/C1=C\c1ccc(Cl)cc1`, the IC50 is reported as 1050 nM.

System: CCRF-CEM
Experiment: Cytotoxicity against human CEM cells assessed as dead cells at 1 uM after 24 hrs
Type: functional
Conditions: not given
In short: as §1
Molecule `O=C1/C(=C\c2ccc(Cl)cc2)CN(C(=O)CC(=O)N2C/C(=C\c3ccc(Cl)cc3)C(=O)/C(=C/c3ccc(Cl)cc3)C2)C/C1=C\c1ccc(Cl)cc1` has an Activity of 83%.

System: not listed separately
Experiment: Cytotoxicity against human HuT-102 cells assessed as dead cells at 1 uM after 24 hrs
Type: functional
Conditions: not given
In short: as §1
`O=C1/C(=C\c2ccc(Cl)cc2)CN(C(=O)CC(=O)N2C/C(=C\c3ccc(Cl)cc3)C(=O)/C(=C/c3ccc(Cl)cc3)C2)C/C1=C\c1ccc(Cl)cc1` showed an Activity of 20.4%.

System: not listed separately
Experiment: Cytotoxicity against human MCF10A cells assessed as dead cells at 1 uM after 24 hrs
Type: cell-based
Conditions: mcf-10a
In short: as §3
With `O=C1/C(=C\c2ccc(Cl)cc2)CN(C(=O)CC(=O)N2C/C(=C\c3ccc(Cl)cc3)C(=O)/C(=C/c3ccc(Cl)cc3)C2)C/C1=C\c1ccc(Cl)cc1` the Activity was 3.1%.

System: not listed separately
Experiment: Cytotoxicity against human NALM6 cells assessed as dead cells at 1 uM after 24 hrs
Type: functional, NALM-6
Conditions: not given
In short: as §1
In the case of `O=C1/C(=C\c2ccc(Cl)cc2)CN(C(=O)CC(=O)N2C/C(=C\c3ccc(Cl)cc3)C(=O)/C(=C/c3ccc(Cl)cc3)C2)C/C1=C\c1ccc(Cl)cc1`, the Activity is reported as 68.6%.

System: not listed separately
Experiment: Cytotoxicity against human SupT1 cells assessed as dead cells at 1 uM after 24 hrs
Type: functional, SUP-T1
Conditions: not given
In short: as §1
In the case of `O=C1/C(=C\c2ccc(Cl)cc2)CN(C(=O)CC(=O)N2C/C(=C\c3ccc(Cl)cc3)C(=O)/C(=C/c3ccc(Cl)cc3)C2)C/C1=C\c1ccc(Cl)cc1`, the Activity is reported as 21.1%.

System: not listed separately
Experiment: Cytotoxicity against human HCT15 cells assessed as inhibition of tumor growth after 24 hrs
Type: functional, cell-based
Conditions: HCT-15, 24 h
Work on `O=C1/C(=C\c2ccc(Cl)cc2)CN(C(=O)CC(=O)N2C/C(=C\c3ccc(Cl)cc3)C(=O)/C(=C/c3ccc(Cl)cc3)C2)C/C1=C\c1ccc(Cl)cc1` yielded an IC50 of 60 nM.

System: SR
Experiment: Antileukemic activity against human SR cells assessed as inhibition of tumor growth after 24 hrs
Type: functional, cell-based
Conditions: not given
For `O=C1/C(=C\c2ccc(Cl)cc2)CN(C(=O)CC(=O)N2C/C(=C\c3ccc(Cl)cc3)C(=O)/C(=C/c3ccc(Cl)cc3)C2)C/C1=C\c1ccc(Cl)cc1`, the IC50 was 10 nM.
